STAT3 inh = STAT3 signaling inhibition. AID 862. hit rate 0.89% among 190,000. U3A cells, IL-6 STAT3-luciferase reporter, luminescence; host cell line lacks STAT1. inhibition, % at 5.5 µM;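 active = inhibition above the mean inhibition across all screened compounds plus 3 SD, cut at about 44% in these data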;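 also: 0% = DMSO only wells and 100% = 100 µM nifuroxazide control wells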
STAT1 act = increases IFN-gamma driven STAT1 reporter signal; NIH 3T3 STAT1-luciferase reporter, luminescence; 100% = IFN-gamma alone, no compound; activation (% of control), % at 5.5 µM; hit rate 2.6% among 200,000; AID 932;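 active = activation above the screen-wide mean activation plus 3 SD, cut at about 130% in these data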;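 also: raw ratio to IFN-gamma control signal so 100% means no change and 0% no light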
STAT1 inh = STAT1 signaling inhibition. inhibition, % at 5.5 µM. NIH 3T3 STAT1-luciferase reporter, IFN-gamma, luminescence. hit rate 0.35% among 200,000;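 active = inhibition above a set limit, the mean inhibition across all tested compounds plus 3 SD, cut at about 34% in these data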;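 also: 0% = IFN-gamma with DMSO and 100% = IFN-gamma with 300 µM nifuroxazide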
NF-kB expr up = raises NF-kB expression in human neuronal cells; AID 1239; hit rate 1.6% among 190,000; fold change at 12.5 µM; NF-kB reporter expression; stronger effect = higher value; in the data active = fold change above about 3.3
STAT3 activator = increases IL-6 driven STAT3 reporter signal; U3A cells, IL-6 STAT3-luciferase reporter, luminescence; 100% = signal with IL-6 EC80 alone; activation (% of control), % at 5.6 µM; hit rate 0.91% among 190,000; AID 871;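 active = activation above the screen-wide mean of compound activation plus 3 SD, cut at about 130% in these data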;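 also: 0% = background luminescence of wells with medium and substrate only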
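System – human U3A cells carrying STAT3-luciferase construct · Probe or stimulus – Interleukin-6, 33 ng/mL · Schedule – compound 1 h, then IL-6 6 h at 37 °C · Signal – luminescence from STAT3-driven luciferase reporter · Evaluation – percent of IL-6-only median luminescence · Benchmarks – IL-6-only high control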
APP 5'UTR act = APP 5'UTR luciferase reporter activation. AID 1276. SH-SY5Y APP 5'UTR luciferase reporter, luminescence; zero percent = DMSO vehicle wells. activation, % at 2 µM. hit rate 1% among 190,000;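 active = activation above a set limit, based on mean plus 3 SD of controls, cut at about 140% in these data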
* hit, by the source's call; nt = no result shown. A selection: hits, their analogues and other compounds. The true share with any hit is near 5.1%.

SMILES	STAT3 inh	STAT1 act	STAT1 inh	NF-kB expr up	STAT3 activator	APP 5'UTR act
CCOC(=O)N1CCC2(CC1)C(C#N)=C(N)Oc1n[nH]c(C)c12	4.4	95.2	5.3	1.63	101.1	11.3
O=C(Nc1ccc2c(c1)OCO2)C1CCCN1C(=O)OCc1ccccc1 (centres undefined)	-0.1	105.6	-5.4	1.33	105.7	-14.8
CCNc1ccc(C(=O)OCC)cc1NC(=O)c1cc(S(=O)(=O)N2CCOCC2)ccc1C	-4.1	98.9	4.7	1	104.5	3.7
CCCCCc1ccc(-c2ccc(/C=C/C(N)=O)cc2)nc1	19.4	105.0	-5.6	1.27	85.6	11.0
COc1ccc(-c2nc3ccccn3c2C=O)cc1	2.2	143.4*	-48.8	2.4	96.1	105.5
COc1ccc(C(=O)Nc2cc(C)on2)cc1	25.8	121.6	-21.5	3.08	83.2	92.2
COc1ccc(Oc2ccc(/C=C/C(=O)c3ccc(O)cc3)cc2[N+](=O)[O-])cc1	-11.5	100.7	-0.8	4.96*	113.6	-25.5
N/C(=N\OC(=O)c1cc(Cl)ccc1Cl)c1ccncc1	5.1	141.4*	-47.3	1.88	99.5	24.1
CC(=O)c1c(C)[nH]c(C(=O)Nc2ccc(C)c(C)c2)c1C	29.3	138.3*	-41.5	3.77*	79.9	nt
COc1ccc2oc(C(=O)C3CC3)c(N)c2c1	5.4	140.0*	-43.9	2.63	103.0	83.2
CCn1c(SCC(=O)Nc2cc(NC(C)=O)ccc2OC)nnc1-c1ccncc1	-5.8	103.6	-3.9	1.17	107.0	1.4
CC1CC1C(=O)OCC(=O)Nc1ccc(N=Nc2ccccc2)cc1 (centres undefined)	-0.3	147.8*	-53.4	5.89*	101.0	142.9*
N/C(=N\OC(=O)c1cccc(Cl)c1)c1ccncc1	20.8	141.3*	-47.0	1.12	84.1	79.5
O=C(c1ccccc1)c1ccc(N2CCOCC2)c(F)c1	3.8	132.7*	-36.0	2.97	101.1	110.4
CCC(=O)Oc1ccc(C(=O)Nc2ccc3c(c2)OCO3)cc1	11.7	136.9*	-44.5	1.02	94.1	141.6*
CCOC(=O)N1CCC(NC(=O)C2CCCN(S(=O)(=O)c3ccc4c(c3)oc(=O)n4C)C2)CC1 (centres undefined)	8.4	91.9	8.8	0.98	98.7	-6.2
COc1ccc(CNC(=O)CCSCc2cccc(Cl)c2)cc1	1.1	105.8	-6.4	1.12	99.8	22.8
COc1cccc(N=c2oc3ccccc3cc2-c2nc3ccccc3[nH]2)c1	-47.1	146.6*	-50.7	3.51*	143.3*	132.2
COC(=O)c1ccc2nc(NC(=O)C(C)(C)C)sc2c1	99.7*	30.5	73.8*	1.06	15.8	107.6
CCOC(=O)c1csc(Nc2nc3ccc(F)cc3s2)n1	10.3	117.6	-19.3	1.17	95.8	15.0
C/C(=N\Nc1ccc(Cl)c(C(=O)O)c1)c1ccc2c(c1)OCO2	-7.5	130.9*	-33.9	1.93	108.1	22.4
COC(=O)CN(c1ccc(OC)cc1OC)S(=O)(=O)c1ccccc1[N+](=O)[O-]	2.8	93.7	5.6	1.02	100.6	13.7
Cc1ccc(C2NC(=O)c3c(sc4c3CCN(C)C4)N2)s1 (centres undefined)	-5.5	138.1*	-41.9	1.21	109.5	10.3
COc1ccc(CNC(=O)c2sc3nc4c(c(C(F)(F)F)c3c2N)CCC4)cc1OC	27.6	96.8	3.6	1	77.7	1.8
Clc1c(CSc2nc3ccccc3o2)nc2sccn12	15.5	126.9	-29.1	8.11*	90.0	136.2*
SMILES	STAT3 inh	STAT1 act	STAT1 inh	NF-kB expr up	STAT3 activator	APP 5'UTR act
Cc1cc(C)nc(SCC(=O)Nc2ncc3c(n2)CCCC3=O)n1	-2.2	96.5	3.8	0.97	106.0	-5.8
O=C(CSc1cn(Cc2ccccc2)c2ccccc12)Nc1nccs1	-12.4	146.1*	-51.0	2.67	118.6	67.7
C=CCc1cccc(C=Nc2cccn3cc(-c4ccccc4)nc23)c1O	-1.7	131.5*	-35.1	1.35	102.5	52.9
CC(=O)Nc1ccc(SCC(=O)c2cc(C)n(Cc3cccs3)c2C)cc1	95.0*	56.9	47.5*	0.32	25.1	112.1
O=C(Nn1cc(C(=O)Nc2ccccc2F)c2ccccc2c1=O)c1cnccn1	0.4	92.4	7.4	1.32	101.7	-12.8
O=C(CC(SCCO)c1ccc2c(c1)OCO2)c1cccs1 (centres undefined)	-3.1	131.5*	-34.4	3.19	107.6	69.5
CC(=O)c1c(C)[nH]c(C(=O)Nc2ccc3c(c2)OCCO3)c1C	12.4	138.4*	-41.6	5.47*	92.0	193.4*
O=[N+]([O-])c1ccc(O)c(C=Nc2ccc3nc(-c4ccccc4)[nH]c3c2)c1	-17.0	140.1*	-45.0	1.75	111.6	75.5
CCc1ccc(C2=NN(CCC(=O)NC(C)CCc3ccccc3)C(=O)CC2)cc1 (centres undefined)	13.5	94.5	5.4	1.28	90.6	-5.8
CC(=O)c1sc(Nc2nc3ccc(F)cc3s2)nc1C	-2.1	135.4*	-38.8	2.67	106.2	44.1
O=C(CCCc1ccccc1)c1ccc2c(c1)OCCO2	108.3*	15.8	92.2*	0.69	10.9	nt
Cc1cccc(-n2ncc3c(N4CCC(C)CC4)ncnc32)c1	34.2	142.6*	-47.2	4.28*	77.8	58.0
N=C1C(c2nc3ccccc3s2)=C(O)CN1Cc1ccccc1	-32.9	131.0*	-32.7	1.31	129.6	23.2
O=C(NNC(=O)c1ccc(F)cc1)C(=O)N1CCCCC1	-3.6	103.1	-3.5	1.1	100.9	-4.1
CC(=O)Nc1ccc(C(=O)OCc2ccc(F)cc2)cc1	9.2	106.9	-9.0	1.29	93.4	4.7
COc1ccc(-n2ncc3c(NCCN4CCOCC4)ncnc32)cc1	1.1	124.6	-26.8	0.64	105.8	58.8
O=C(Cn1cncn1)NCc1cccc(C(F)(F)F)c1	6.4	105.7	-8.2	1.17	97.7	13.4
Cc1cc(C)cc(NC(=S)/C(=C(\[O-])c2ccc(Cl)cc2Cl)[n+]2ccccc2)c1	1.4	98.7	1.3	1.04	103.0	1.4
CCN1CCN(C2=NC(=O)/C(=C/c3ccc(C)o3)S2)CC1	7.3	102.0	-2.2	0.92	100.2	5.7
Cc1cc(Cl)ccc1OCCCC(N)=O	12.1	100.0	0.1	0.94	94.6	-5.8
COc1ccccc1N(CN1C(=O)c2ccccc2C1=O)C(=O)c1cccc(C)c1	-4.2	96.0	4.4	0.9	106.4	10.8
COc1cccc(-c2nc(NC(C)C)c3ccccc3n2)c1O	-34.5	98.3	1.8	0.36	134.0*	3.6
CCOC(=O)c1[nH]c(C)c(C(=O)Nc2ccc3c(c2)OCCO3)c1C	14.0	100.8	-0.9	1.16	92.5	28.2
O=C(O)Cn1ncc2ccccc2c1=O	10.7	94.7	3.7	1.56	96.7	-16.2
COc1ccc(OCc2cccc(C(=O)Nn3cc([N+](=O)[O-])cn3)c2)cc1	49.1*	20.9	87.5*	7.4*	61.0	25.1
O=C(CN1CCN(S(=O)(=O)c2ccc(Br)cc2)CC1)N/N=C/c1ccc(Br)s1	-1.5	107.0	-8.4	0.89	113.1	12.4

Screening results: PubChem, several laboratories
